The text below walks through data of ChEMBL document CHEMBL1122908, “10-Ketonaltrexone and 10-ketooxymorphone” (J Med Chem, 1985).

The target of test [1] is Kappa-type opioid receptor (Mus musculus) (UniProt P33534). Kind of test: Dose ratio due to Antagonist Effect at a concentration of 100 nM by ethylketazocine, Opioid receptor kappa 1 in mouse vas deferens. In kind it is functional. Put shortly:
(§1)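 Isolated guinea pig ileum myenteric plexus–longitudinal muscle and mouse vas deferens. Agonists were normorphine (μ) and ethylketazocine (κ) in both tissues, and (D-Ala2,D-Leu5)enkephalin (δ) in vas deferens. The shift in IC50 is given as dose ratio, mean ± SEM of three to five separate experiments.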

Test [2] addresses Delta-type opioid receptor (Mus musculus) (UniProt P32300). In words: Dose ratio due to Antagonist Effect at a concentration of 1000 nM by (D-Ala2, D-Leu5)enkephalin, Opioid receptor delta 1 in mouse vas deferens. In kind it is functional. The essentials:
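Isolated guinea pig ileum myenteric plexus–longitudinal muscle and mouse vas deferens. Agonists were normorphine (μ) and ethylketazocine (κ) in both tissues, and (D-Ala2,D-Leu5)enkephalin (δ) in vas deferens. […] The shift in IC50 is given as dose ratio, mean ± SEM of three to five separate experiments.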

Test [3] deals with Mu-type opioid receptor (Cavia porcellus, UniProt P97266). In words: Inhibitory binding constant in guinea pig brain homogenate was reported at mu site at a temperature 25 degree Centigrade labeled with [3H](D-Ala2-MePhe4,Gly-ol5)enkephalin(1 nM). In kind it is tissue-based.
For test [4], the target named is Kappa-type opioid receptor (Cavia porcellus, UniProt P41144). In words: (§2) Inhibitory binding constant in guinea pig brain homogenate was reported at Opioid receptor kappa 1 at temperature 25 degree Celsius labeled with (-)-[3H]immazocine (0.1 nM). Format: tissue-based.
In test [5] the target is Kappa-type opioid receptor (Cavia porcellus) (UniProt P41144). Kind of test: Dose ratio due to Antagonist Effect at a concentration of 100 nM by ethylketazocine, Opioid receptor kappa 1 in the guinea pig ileum longitudinal muscle myenteric plexus. Format: functional, tissue-based. Put shortly: as §1
For test [6], the target named is Mu-type opioid receptor (Mus musculus) (UniProt P42866). Kind of test: Dose ratio due to Antagonist Effect at a concentration of 100 nM by normorphine, Opioid receptor mu 1 in mouse vas deferens. In kind it is functional. The essentials: as §1
Test [7] deals with Mu-type opioid receptor (Cavia porcellus) (UniProt P97266). In words: Dose ratio due to Antagonist Effect at a concentration of 100 nM by normorphine, Opioid receptor mu 1 in the guinea pig ileum longitudinal muscle myenteric plexus. Format: functional, tissue-based. Put shortly:
as §1

Test [8] is filed under the species Cavia porcellus. In words: Agonist activity in the guinea pig ileum longitudinal muscle myenteric plexus. In kind it is functional. The essentials: (§3)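 Isolated guinea pig ileum myenteric plexus–longitudinal muscle or mouse vas deferens preparations, run at 25 °C, testing opioid agonist potency.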
Test [9] is filed under the species Mus musculus. In words: Agonist activity in the mouse vas deferens. Format: functional. Put shortly: as §3
The target of test [10] is Kappa-type opioid receptor (Cavia porcellus) (UniProt P41144). Described as §2. Format: tissue-based.
Test [11] has as its target Mu-type opioid receptor (Cavia porcellus) (UniProt P97266). In words: Inhibitory binding constant in guinea pig brain homogenate was reported at mu site at a temperature 25 degree Celsius labeled with [3H](D-Ala2-MePhe4,Gly-ol5)enkephalin(1nM). In kind it is tissue-based.

Each structure is given as a SMILES string.

Mu-type opioid receptor (Cavia porcellus), sequence (P97266 whole entry): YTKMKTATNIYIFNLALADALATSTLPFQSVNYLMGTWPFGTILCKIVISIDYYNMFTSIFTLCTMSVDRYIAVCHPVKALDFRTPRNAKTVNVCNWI
Kappa-type opioid receptor (Cavia porcellus), sequence (P41144 whole entry): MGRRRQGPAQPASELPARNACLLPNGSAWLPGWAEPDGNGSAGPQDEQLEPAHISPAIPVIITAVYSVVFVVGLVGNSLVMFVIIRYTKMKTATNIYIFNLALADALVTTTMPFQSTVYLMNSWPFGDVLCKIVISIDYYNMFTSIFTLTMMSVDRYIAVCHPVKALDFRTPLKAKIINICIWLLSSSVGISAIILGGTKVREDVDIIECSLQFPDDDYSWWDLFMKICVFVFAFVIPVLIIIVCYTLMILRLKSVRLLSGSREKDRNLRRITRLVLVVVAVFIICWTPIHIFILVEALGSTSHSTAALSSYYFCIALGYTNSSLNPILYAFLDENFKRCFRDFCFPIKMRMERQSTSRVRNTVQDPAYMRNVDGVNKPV
Kappa-type opioid receptor (Mus musculus), sequence (P33534 whole entry): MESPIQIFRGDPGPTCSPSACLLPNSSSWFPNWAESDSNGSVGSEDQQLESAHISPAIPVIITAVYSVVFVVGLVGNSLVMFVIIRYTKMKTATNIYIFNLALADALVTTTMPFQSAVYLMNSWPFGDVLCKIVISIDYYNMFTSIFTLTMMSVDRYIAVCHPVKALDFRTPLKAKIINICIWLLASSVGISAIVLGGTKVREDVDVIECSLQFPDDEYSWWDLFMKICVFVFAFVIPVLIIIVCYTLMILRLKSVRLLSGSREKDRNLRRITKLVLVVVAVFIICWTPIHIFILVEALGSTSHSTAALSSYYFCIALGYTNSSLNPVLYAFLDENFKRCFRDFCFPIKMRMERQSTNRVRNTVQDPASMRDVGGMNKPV
Mu-type opioid receptor (Mus musculus), sequence (P42866 whole entry): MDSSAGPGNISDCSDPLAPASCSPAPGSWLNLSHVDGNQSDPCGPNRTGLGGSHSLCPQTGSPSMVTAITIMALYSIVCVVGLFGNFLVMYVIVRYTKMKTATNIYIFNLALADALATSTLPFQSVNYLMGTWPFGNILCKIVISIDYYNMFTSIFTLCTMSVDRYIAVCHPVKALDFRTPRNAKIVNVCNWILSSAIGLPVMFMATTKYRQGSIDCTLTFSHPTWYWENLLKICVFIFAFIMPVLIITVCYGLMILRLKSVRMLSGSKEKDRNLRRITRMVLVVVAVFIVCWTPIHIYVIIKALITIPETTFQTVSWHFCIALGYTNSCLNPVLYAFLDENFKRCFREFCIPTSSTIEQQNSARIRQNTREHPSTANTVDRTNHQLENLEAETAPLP
Mu-type opioid receptor, sequence (P97266 whole entry): as the sequence (P97266 whole entry) above
Kappa-type opioid receptor, sequence (P41144 whole entry): as the sequence (P41144 whole entry) above
Delta-type opioid receptor (Mus musculus), sequence (P32300 whole entry): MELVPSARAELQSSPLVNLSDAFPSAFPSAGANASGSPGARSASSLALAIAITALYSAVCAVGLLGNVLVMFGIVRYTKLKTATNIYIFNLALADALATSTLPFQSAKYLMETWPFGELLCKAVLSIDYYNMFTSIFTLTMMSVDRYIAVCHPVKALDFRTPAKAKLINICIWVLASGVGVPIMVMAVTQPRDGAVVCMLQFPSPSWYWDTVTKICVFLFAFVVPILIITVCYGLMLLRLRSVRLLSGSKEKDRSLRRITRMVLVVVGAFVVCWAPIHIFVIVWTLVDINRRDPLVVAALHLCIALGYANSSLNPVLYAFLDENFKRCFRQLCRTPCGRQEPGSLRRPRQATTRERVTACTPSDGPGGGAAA

Regarding `O=C1c2ccc(O)c3c2C24CCN(CC5CC5)C1[C@]2(O)CCC(=O)[C@@H]4O3` (stereo partly drawn) [KETONALTREXONE], the Dose ratio in [1] is 0.93; in test [2] it was 0.71; in test [5] it was 1.58; in test [6], 0.57; in test [7] it was 1.84. Besides, the Ki in test [3] amounted to 31.1 nM; in test [4], 102 nM.

`CN1CCC23c4c5ccc(O)c4O[C@H]2C(=O)CC[C@@]3(O)C1C5=O` (stereo partly drawn) [KETOXYMORPHONE]: the IC50 in test [8] and in test [9] was greater than 1000 nM throughout. The inhibition turned out to be 17% in [10] and 19% in test [11].

In the case of `CN1CC[C@]23c4c5ccc(O)c4O[C@H]2C(=O)CC[C@@]3(O)[C@H]1C5` [OXYMORPHONE], the IC50 was 24 nM in test [8] and 77 nM in test [9].
